Assay results from ChEMBL document CHEMBL1152628, “Synthesis and antioxidant properties of new chromone derivatives” (Bioorg Med Chem, 2009).
Calls of active or inactive are those of the source. The calls are words filed in the database; no cut-off is given here.

How the values were obtained:
[1] = Antioxidant activity assessed as peroxyl radical scavenging activity by measuring oxygen radical absorbance capacity; type: functional; design: reference not given here
[2] = Antioxidant activity assessed as superoxide radical scavenging activity by NBT dye reduction assay; type: functional
Method in brief: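 Superoxide generated by the NADH/PMS system. Scavenging read as inhibition (%) of O2•−-driven NBT reduction to diformazan at 560 nm. Tiron was the positive control. IC50 given as mean ± SE, five experiments in triplicate.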

[3] = Antioxidant activity assessed as peroxynitrite scavenging activity in presence of NaHCO3 by fluorescent rhodamine formation assay; type: functional
[4] = Antioxidant activity assessed as singlet oxygen scavenging activity by fluorescent rhodamine formation assay; type: functional
Method in brief: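 Singlet oxygen scavenging monitored as inhibition (%) of 1O2-induced oxidation of non-fluorescent dihydrorhodamine to fluorescent rhodamine. Ascorbic acid was the positive control. IC50 given as mean ± SE, five experiments in triplicate.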

[5] = Antioxidant activity assessed as nitric oxide scavenging activity by fluorescent triazofluorescein formation assay; type: functional
Method in brief: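 NO scavenging measured as inhibition (%) of NO-induced oxidation of non-fluorescent DAF-2 to fluorescent triazolofluorescein. Rutin was the positive control. IC50 given as mean ± SE, five experiments in triplicate.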

[6] = Reducing activity assessed as reduction of ferric ion by reducing power assay
Method in brief: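 Compounds in 1:4 water/DMSO were mixed with 0.2 M phosphate buffer pH 6.6 and 1% w/v K3Fe(CN)6, then held 20 min at 50 °C. After 10% w/v TCA and centrifugation (10 min, 3000 g), the supernatant was diluted with water plus 0.1% w/v FeCl3 and read at 700 nm. Ascorbic acid was the positive control. Values are mean ± SE of triplicates.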

[7] = Antioxidant activity assessed as hypochlorous acid scavenging activity by fluorescent rhodamine formation assay; type: functional
Method in brief: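 Fluorescent assay of HOCl-induced dihydrorhodamine oxidation to rhodamine, with HOCl from 1% (m/v) NaOCl adjusted to pH 6.2 with 10% H2SO4. Lipoic acid was the positive control. IC50 (mean ± SE) comes from % inhibition, five experiments in triplicate.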

[8] = Antioxidant activity assessed as peroxynitrite scavenging activity in absence of NaHCO3 by fluorescent rhodamine formation assay; type: functional
[9] = Antioxidant activity assessed as hydrogen peroxide scavenging activity by lucigenin oxidation assay; type: functional
Method in brief: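 H2O2 scavenging followed as inhibition (%) of H2O2-induced lucigenin oxidation on a microplate reader. Ascorbic acid was the positive control. IC50 reported as mean ± SE from five experiments, each in triplicate.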

[10] = Iron chelating activity assessed as Fe(2+)-compound complex formation at 10 uM by UV-Vis absorption spectroscopy; type: functional
Method in brief: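 Iron chelation checked from changes in the UV–vis spectrum (300–600 nm) of a 10 µM (final) compound solution in 20 mM phosphate buffer, pH 7.2. Fe(II) was added sequentially to 0, 2, 4, 6, 8, 10, 12, 14 and 16 µM.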

[11] = Antioxidant activity assessed as hypochlorous acid scavenging activity at 200 uM by fluorescent rhodamine formation assay; type: functional
Method in brief: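 HOCl was made by bringing 1% (m/v) NaOCl to pH 6.2 with 10% H2SO4. Scavenging was read as inhibition (%) of HOCl-induced oxidation of dihydrorhodamine to fluorescent rhodamine. Value given as mean % at the highest tested concentration (200 µM). Five experiments in triplicate.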

[12] = Antioxidant activity assessed as hydrogen peroxide scavenging activity at 1 mM by lucigenin oxidation assay; type: functional

SMILES	Activity [1]	IC50 [2] [µM]	IC50 [3] [µM]	IC50 [4] [µM]	IC50 [5] [µM]	Activity [6]	IC50 [7] [µM]	IC50 [8] [µM]	IC50 [9] [µM]	Activity [10]	Activity [11] [%]	Activity [12] [%]
CCCCc1c(-c2ccc(O)c(O)c2)oc2cc(O)cc(O)c2c1=O	2.66	51.8	1.24	61.8	2.72	Active	1.45	0.6	502			
COc1ccc2c(=O)cc(/C=C/c3ccc(O)c(O)c3)oc2c1OC	2.74	20.8	0.93	7.97	0.368	Active	4.67	1.21	702	Active		
CCCCCCCCCCc1c(-c2ccc(O)c(O)c2)oc2cc(O)cc(O)c2c1=O	1.63	78	1.82	7.9	4.85		1.7	0.83	236			
O=S(=O)(O)c1cc(O)c(O)c(S(=O)(=O)O)c1 [TIRON]		288										
C[C@@H]1O[C@@H](OC[C@H]2O[C@@H](Oc3c(-c4ccc(O)c(O)c4)oc4cc(O)cc(O)c4c3=O)[C@H](O)[C@@H](O)[C@@H]2O)[C@H](O)[C@H](O)[C@H]1O [RUTIN]					1.17							
O=c1cc(/C=C/c2ccc(O)c(O)c2)oc2c(O)c(O)ccc12	2.58	17.8	1.59	4.69	0.193	Active	67.2	0.85	799	Active		
O=C1O[C@H]([C@@H](O)CO)C(O)=C1O [ASCORBIC ACID]	0.405			10.2		Active			567			
COc1ccc(/C=C/c2cc(=O)c3ccc(O)c(O)c3o2)cc1OC	1.4	26	2.08	9.95	0.254	Active		0.59		Active	47	31
O=c1c2ccccc2[se]n1-c1ccccc1 [EBSELEN]			5.27					1				
O=C(O)CCCCC1CCSS1 (stereo not drawn) [LIPOIC ACID, ALPHA]							1.95					
O=C(c1ccc(O)c(O)c1)c1c(-c2ccc(O)c(O)c2)oc2cc(O)cc(O)c2c1=O	4.32	19.5	1.97	43	3.62	Active	2.29	0.66	367			
CCCCCCc1c(-c2ccc(O)c(O)c2)oc2cc(O)cc(O)c2c1=O	2	62.8	1.8	58.6	3.29	Active	2.49	1.48	348			
